Test results as given in ChEMBL document CHEMBL1130067, “Pyridazinodiazepines as a high-affinity, P2-P3 peptidomimetic class of interleukin-1 beta-converting enzyme inhibitor” (J Med Chem, 1997).
Peptide text beside a SMILES is read from it. * marks the point of attachment. Cbz = O=C(OCc1ccccc1)*

target: T1, Caspase-1 (Homo sapiens, UniProt P29466); assay: Reversible Inhibition constants against IL-1 beta converting enzyme (ICE)
T1 sequence (P29466 whole entry): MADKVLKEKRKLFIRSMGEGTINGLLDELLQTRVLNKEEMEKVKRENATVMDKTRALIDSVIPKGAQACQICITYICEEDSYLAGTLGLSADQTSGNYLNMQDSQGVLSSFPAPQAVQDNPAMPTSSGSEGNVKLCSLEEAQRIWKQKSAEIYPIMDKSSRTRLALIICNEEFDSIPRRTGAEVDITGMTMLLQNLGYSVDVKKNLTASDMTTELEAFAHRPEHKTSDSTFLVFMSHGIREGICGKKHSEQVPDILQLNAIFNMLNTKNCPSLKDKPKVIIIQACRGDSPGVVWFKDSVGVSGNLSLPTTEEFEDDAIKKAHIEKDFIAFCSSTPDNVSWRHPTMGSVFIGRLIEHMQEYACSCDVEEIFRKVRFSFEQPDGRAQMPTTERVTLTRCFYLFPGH
Procedure, shortened: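 Fluorescence progress curves are recorded at 37 °C over 30 min. Ki for reversible inhibitors is derived by a method from a cited reference. Determinations are in triplicate, standard error <10%.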

Compared with `O=C[C@H](CC(=O)O)NC(=O)[C@@H]1CCCN2C(=O)CC[C@H](NC(=O)c3ccc(OCC(=O)O)cc3)C(=O)N12`, `O=C[C@H](CC(=O)O)NC(=O)[C@@H]1CCCN2C(=O)CC[C@H](NC(=O)c3ccccc3)C(=O)N12` is 5-fold higher in Ki: 1 nM for the first, 5 nM for the second.

Going from `CC(C)[C@H](NC(=O)OCc1ccccc1)C(=O)N[C@@H](C)C(=O)N[C@@H](CC(=O)O)C(=O)O` (Cbz-Val-Ala-Asp-OH) to `O=C[C@H](CC(=O)O)NC(=O)[C@@H]1CCCN2C(=O)CC[C@H](NC(=O)OCc3ccccc3)C(=O)N12`, the Ki rises from 15 nM to 25 nM (1.7-fold). The first binds more tightly here.

species: Homo sapiens; assay: Inhibitory concentration against IL1-beta production in human monocytes; assay type: functional

For `O=C[C@H](CC(=O)O)NC(=O)[C@@H]1CCCN2C(=O)CC[C@H](NC(=O)c3ccccc3)C(=O)N12`, the IC50 was 1000 nM.

target: T2, Caspase-1 (Homo sapiens) (UniProt P29466); assay: Second order rate constants were tested for inhibition of IL-1 beta converting enzyme (ICE)
T2 sequence (whole entry): T1 sequence (P29466 whole entry)
Procedure, shortened: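 Fluorogenic progress-curve assay: ICE in 10 mM HEPES pH 7.5, 25% glycerol, 1 mM DTT, with 10 µM Suc-Tyr-Val-Ala-Asp-AMC; read at 37 °C over 30 min. Inactivation rates are taken from nonlinear progress curves by the Tian–Tsou method, giving second-order rate constants. Determinations are in triplicate, standard error <10%.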

`CC(C)[C@H](NC(=O)OCc1ccccc1)C(=O)N[C@@H](C)C(=O)N[C@@H](CC(=O)O)C(=O)COC(=O)c1c(Cl)cccc1Cl` and `CC(C)[C@H](NC(=O)OCc1ccccc1)C(=O)N[C@@H](C)C(=O)N[C@@H](CC(=O)O)C(=O)COc1cc(C(F)(F)F)nn1-c1ccc(Cl)cc1` are within 1.5-fold of each other in K obs / 1: 432000 M⁻¹ s⁻¹ for the first, 340000 M⁻¹ s⁻¹ for the second.

Going from `CN1CCN(Cc2ccc(C(=O)N[C@H]3CCC(=O)N4CCC[C@@H](C(=O)N[C@@H](CC(=O)O)C(=O)COC(=O)c5c(Cl)cccc5Cl)N4C3=O)cc2)CC1` to `O=C(O)C[C@H](NC(=O)[C@@H]1CCCN2C(=O)CC[C@H](NC(=O)c3ccc(CN4CCOCC4)cc3)C(=O)N12)C(=O)COC(=O)c1c(Cl)cccc1Cl`, the K obs / 1 rises from 210000 M⁻¹ s⁻¹ to 425000 M⁻¹ s⁻¹ (2-fold).

First: O=C(O)C[C@H](NC(=O)[C@@H]1CS[C@H]2CC[C@H](NC(=O)OCc3ccccc3)C(=O)N21)C(=O)COc1cc(C(F)(F)F)nn1-c1ccccc1
Second: O=C(O)C[C@H](NC(=O)[C@@H]1CCCN2C(=O)CC[C@H](NC(=O)OCc3ccccc3)C(=O)N12)C(=O)COc1cc(C(F)(F)F)nn1-c1ccccc1
The K obs / 1 of the first is 9.8-fold lower: 42000 M⁻¹ s⁻¹ for the first, 413000 M⁻¹ s⁻¹ for the second.

Compared with `Cc1nccn1Cc1ccc(C(=O)N[C@H]2CCC(=O)N3CCC[C@@H](C(=O)N[C@@H](CC(=O)O)C(=O)COC(=O)c4c(Cl)cccc4Cl)N3C2=O)cc1`, `O=C(O)C[C@H](NC(=O)[C@@H]1CCCN2C(=O)CC[C@H](NC(=O)OCc3ccccc3)C(=O)N12)C(=O)COC(=O)c1c(Cl)cccc1Cl` is 1.7-fold higher in K obs / 1: 340000 M⁻¹ s⁻¹ for the first, 572000 M⁻¹ s⁻¹ for the second.

First: O=C(O)C[C@H](NC(=O)CN1C(=O)[C@@H](NC(=O)OCc2ccccc2)COc2ccccc21)C(=O)COc1cc(C(F)(F)F)nn1-c1ccc(Cl)cc1
Second: O=C(O)C[C@H](NC(=O)Cn1c(-c2ccc(F)cc2)ncc(NC(=O)OCc2ccccc2)c1=O)C(=O)COc1cc(C(F)(F)F)nn1-c1ccc(Cl)cc1
The K obs / 1 of the first is 2.7-fold lower: 114000 M⁻¹ s⁻¹ for the first, 310000 M⁻¹ s⁻¹ for the second.

`CC(C)[C@H](NC(=O)c1ccc(CN2CCN(C)CC2)cc1)C(=O)N[C@@H](C)C(=O)N[C@@H](CC(=O)O)C(=O)COc1cc(C(F)(F)F)nn1-c1ccc(Cl)cc1` and `CC(C)[C@H](NC(=O)c1ccc(CN2CCOCC2)cc1)C(=O)N[C@@H](C)C(=O)N[C@@H](CC(=O)O)C(=O)COc1cc(C(F)(F)F)nn1-c1ccccc1` are within 1.5-fold of each other in K obs / 1: 200000 M⁻¹ s⁻¹ for the first, 186000 M⁻¹ s⁻¹ for the second.

Compared with `O=C(O)C[C@H](NC(=O)CN1C(=O)[C@@H](NC(=O)OCc2ccccc2)COc2ccccc21)C(=O)COC(=O)c1c(Cl)cccc1Cl`, `O=C(O)C[C@H](NC(=O)Cn1c(-c2ccc(F)cc2)ncc(NC(=O)OCc2ccccc2)c1=O)C(=O)COC(=O)c1c(Cl)cccc1Cl` is 6.1-fold higher in K obs / 1: 44000 M⁻¹ s⁻¹ for the first, 268000 M⁻¹ s⁻¹ for the second.

Going from `C[C@@H](C(=O)N[C@@H](CC(=O)O)C(=O)COc1cc(C(F)(F)F)nn1-c1ccccc1)N1CC[C@H](NC(=O)OCc2ccccc2)C1=O` to `O=C(O)C[C@H](NC(=O)[C@@H]1CCCN2C(=O)CC[C@H](NC(=O)OCc3ccccc3)C(=O)N12)C(=O)COc1cc(C(F)(F)F)nn1-c1ccc(Cl)cc1`, the K obs / 1 rises from 31800 M⁻¹ s⁻¹ to 437000 M⁻¹ s⁻¹ (14-fold).

First: CSc1ccc(C(=O)N[C@H](C(=O)N[C@@H](C)C(=O)N[C@@H](CC(=O)O)C(=O)COc2cc(C(F)(F)F)nn2-c2ccccc2)C(C)C)cc1
Second: CSc1ccc(C(=O)Nc2cnc(-c3ccc(F)cc3)n(CC(=O)N[C@@H](CC(=O)O)C(=O)COc3cc(C(F)(F)F)nn3-c3ccc(Cl)cc3)c2=O)cc1
The K obs / 1 of the first is 7.3-fold higher: 800000 M⁻¹ s⁻¹ for the first, 110000 M⁻¹ s⁻¹ for the second.

Going from `O=C(O)CSc1ccc(C(=O)N[C@H]2CCC(=O)N3CCC[C@@H](C(=O)N[C@@H](CC(=O)O)C(=O)COc4cc(C(F)(F)F)nn4-c4ccc(Cl)cc4)N3C2=O)cc1` to `O=C(O)CCCc1ccc(C(=O)N[C@H]2CCC(=O)N3CCC[C@@H](C(=O)N[C@@H](CC(=O)O)C(=O)COc4cc(C(F)(F)F)nn4-c4ccc(Cl)cc4)N3C2=O)cc1`, the K obs / 1 falls from 1.22e+06 M⁻¹ s⁻¹ to 800000 M⁻¹ s⁻¹ (1.5-fold).

`CN(C)Cc1ccc(C(=O)N[C@H]2CCC(=O)N3CCC[C@@H](C(=O)N[C@@H](CC(=O)O)C(=O)COc4cc(C(F)(F)F)nn4-c4ccc(Cl)cc4)N3C2=O)cc1` was tested, and the K obs / 1 was 162000 M⁻¹ s⁻¹.
